Assay results reported in ChEMBL document CHEMBL3414528, “Novel naftopidil-related derivatives and their biological effects as alpha1-adrenoceptors antagonists and antiproliferative agents” (Eur J Med Chem, 2015).
Active and inactive are the calls of the source. The rule behind the calls is not given here.

Key:
[1] = Cell cycle arrest in human PC3 cells assessed as accumulation at S phase at 20 uM after 24 hrs by propidium iodide staining-based flow cytometry (reference value: 27.26%); format: functional; details: PC-3
How it was run: (§1)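 PC-3 cells given compound at 5, 10, 15, 20 or 30 μM, or 0.1% DMSO vehicle, for 24 h; stained with propidium iodide and analysed by flow cytometry for G0/G1, S and G2/M fractions.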

[2] = test system: PC-3; assay: Induction of apoptosis in human PC3 cells assessed as total apoptotic cells at 20 uM after 24 hrs by annexin V/propidium iodide staining-based flow cytometry; format: functional
How it was run: (§2)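 Phosphatidylserine exposure in PC-3 cells after 24 h at 0, 5, 10, 20 or 30 μM, by Alexa Fluor 488 annexin V/PI double staining and flow cytometry; early apoptotic = AV+/PI−, late apoptotic or dead = AV+/PI+.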

[3] = target: T1, Alpha-1B adrenergic receptor (Rattus norvegicus, UniProt P15823); assay: Antagonist activity at Sprague-Dawley rat spleen adrenergic alpha-1B receptor after 20 mins; details: read-out: pA2 (converted)
T1 sequence (P15823 whole entry): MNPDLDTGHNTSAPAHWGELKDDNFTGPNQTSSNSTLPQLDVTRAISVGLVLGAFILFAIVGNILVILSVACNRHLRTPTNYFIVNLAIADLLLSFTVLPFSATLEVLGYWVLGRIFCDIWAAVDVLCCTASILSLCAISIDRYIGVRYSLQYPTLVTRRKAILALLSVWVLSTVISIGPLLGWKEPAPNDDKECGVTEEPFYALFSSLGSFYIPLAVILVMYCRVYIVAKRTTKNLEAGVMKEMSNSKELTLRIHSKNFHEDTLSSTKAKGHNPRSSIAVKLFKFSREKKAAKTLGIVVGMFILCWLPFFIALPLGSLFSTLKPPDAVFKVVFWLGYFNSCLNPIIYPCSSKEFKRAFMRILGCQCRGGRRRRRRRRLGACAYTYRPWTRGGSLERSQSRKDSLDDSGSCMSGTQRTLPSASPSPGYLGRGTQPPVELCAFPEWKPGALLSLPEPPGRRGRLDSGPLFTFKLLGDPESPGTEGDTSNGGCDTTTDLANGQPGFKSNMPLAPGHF
How it was run: (§3)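 Isolated rat tissues (prostatic vas deferens, spleen, thoracic aorta) contracted with cumulative norepinephrine; concentration-response curves recorded in presence of increasing antagonist concentrations, antagonism read as rightward curve shift. Mean ± SEM of five to eight separate experiments.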

[4] = target: T2, Alpha-1D adrenergic receptor (Rattus norvegicus, UniProt P23944); assay: Antagonist activity at Sprague-Dawley rat thoracic aorta adrenergic alpha-1D receptor after 20 mins; details: read-out: pA2 (converted); how it was run: as §3
T2 sequence (P23944 whole entry): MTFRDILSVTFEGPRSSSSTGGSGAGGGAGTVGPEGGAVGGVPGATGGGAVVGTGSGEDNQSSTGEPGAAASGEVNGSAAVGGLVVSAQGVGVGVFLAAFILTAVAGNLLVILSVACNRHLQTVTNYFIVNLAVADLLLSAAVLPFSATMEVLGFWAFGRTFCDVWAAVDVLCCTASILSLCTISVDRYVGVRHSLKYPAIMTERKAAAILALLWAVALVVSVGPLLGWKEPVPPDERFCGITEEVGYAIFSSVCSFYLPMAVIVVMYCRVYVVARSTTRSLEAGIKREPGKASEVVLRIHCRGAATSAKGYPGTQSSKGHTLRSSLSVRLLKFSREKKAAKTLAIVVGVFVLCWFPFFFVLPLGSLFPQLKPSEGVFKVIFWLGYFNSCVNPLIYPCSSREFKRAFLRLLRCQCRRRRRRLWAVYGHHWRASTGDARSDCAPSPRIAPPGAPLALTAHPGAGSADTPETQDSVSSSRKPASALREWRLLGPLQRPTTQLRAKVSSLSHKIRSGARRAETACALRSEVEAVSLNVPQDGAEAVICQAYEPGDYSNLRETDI

[5] = test system: PC-3; assay: Induction of apoptosis in human PC3 cells assessed as late apoptotic cells at 10 uM after 24 hrs by annexin V/propidium iodide staining-based flow cytometry (reference value: 2.1%); format: functional; how it was run: as §2
[6] = Induction of apoptosis in human PC3 cells assessed as upregulation of caspase3 level after 24 hrs by Western blotting analysis; format: functional, cell-based; details: PC-3
How it was run: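 PC-3 cells exposed for 24 h to 0, 1, 5, 10, 20 or 30 μM; Bax, Bcl-2 and activated caspase-3 measured by Western blot, reported as Bax/Bcl-2 value.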

[7] = Cell cycle arrest in human PC3 cells assessed as accumulation at G0/G1 phase at 10 uM after 24 hrs by propidium iodide staining-based flow cytometry (reference value: 39.20%); format: functional; details: PC-3; how it was run: as §1
[8] = test system: PC-3; assay: Induction of apoptosis in human PC3 cells assessed as total apoptotic cells at 30 uM after 24 hrs by annexin V/propidium iodide staining-based flow cytometry; format: functional; how it was run: as §2
[9] = species on record: Rattus norvegicus; assay: Selectivity ratio for Sprague-Dawley rat thoracic aorta adrenergic alpha-1D receptor to Sprague-Dawley rat prostatic vas deferens adrenergic alpha-1A receptor
[10] = Cytotoxicity against human PC3 cells after 48 hrs by WST-8 assay; format: functional, cell-based; details: PC-3, 48 h
[11] = test system: PC-3; assay: Induction of apoptosis in human PC3 cells assessed as late apoptotic cells at 20 uM after 24 hrs by annexin V/propidium iodide staining-based flow cytometry (reference value: 2.1%); format: functional; how it was run: as §2
[12] = test system: PC-3; assay: Induction of apoptosis in human PC3 cells assessed as total apoptotic cells at 10 uM after 24 hrs by annexin V/propidium iodide staining-based flow cytometry; format: functional; how it was run: as §2
[13] = test system: PC-3; assay: Antiproliferative activity against human PC3 cells assessed as reduction in cell viability at 1.5 to 100 uM by WST-8 assay in presence of 50 uM of norepinephrine; format: functional, cell-based
How it was run: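 PC-3 cells treated with compound at 100, 75, 50, 25, 12.5, 6.25, 3.0 and 1.5 μM alone or together with norepinephrine (20 or 50 μM); viability by WST-8. Mean ± SEM, two-way ANOVA with post-hoc tests.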

COc1ccccc1N1CCN(CCCNC(=O)c2cc3ccccc3n2Cc2ccccc2)CC1
Activity [1]: 22.2% | Activity [2]: 62.7% | Kb [3]: 141 nM | Kb [4]: 2.75 nM | Activity [5]: 9.2% | Activity [6]: Dose-dependent effect | Activity [7]: 58.5% | Activity [8]: 83% | Ratio [9]: 2.6 | IC50 [10]: 15700 nM | Activity [11]: 17.8% | Activity [12]: 51.1% | Activity [13]: inactive
